Experimental data pooled from the literature.
Lines come from different studies, so protocols differ.
Read-out: enzyme activity
Mode: inhibitor
SRC: Proto-oncogene tyrosine-protein kinase Src (SRC, Homo sapiens, UniProt P12931)

With `Cc1cnc(NC2CCOCC2)nc1-n1cnc(C(=O)NC(CN)c2cc(F)cc(Cl)c2)c1` (stereo not drawn) the remaining activity was 103% (Proto-oncogene tyrosine-protein kinase Src (SRC, Homo sapiens, UniProt P12931, T341M); radiometric; 1 µM).
`COc1cc(Nc2cnc(C#N)c(O[C@H](C)CN(C)C)n2)ncc1-c1cnn(C)c1` gave a remaining activity of 72% (SRC; radiometric; 10 µM).
`O=C(Nc1cnn(-c2csc(C(=O)NC3COC3)c2)c1)Nc1ccccc1Cl` gave a remaining activity of 91.1% (SRC; 5 µM).
`Nc1ncnc2occ(-c3ccc(NC(=O)Nc4cc(C(F)(F)F)ccc4F)cc3)c12` has a remaining activity of 0.2% (SRC; 20 µM).
For `Cc1ccc(NC(=O)c2ccc(C)c(C(F)(F)F)c2)cc1C#Cc1nn(C2CCC(O)CC2)c2ncnc(N)c12` (stereo not drawn), the remaining activity was 0% (SRC; 10 µM).
`Cc1[nH]c(/C=C2\C(=O)Nc3ccc(F)cc32)c(C)c1C(=O)N[C@H]1CCN(C(=O)N(C)C)C1` has a remaining activity of 89% (SRC; 1 µM).
The remaining activity of `Cn1c(=O)n(-c2ccc(C(C)(C)C#N)cc2)c2c3cc(-c4cnc5ccccc5c4)ccc3ncc21` is reported as 121% (SRC; 10 µM).
For `CCN(CC)c1ccc(C2=NNC(=O)CC2C)cc1[N+](=O)[O-]` (stereo not drawn), the remaining activity was 94% (SRC; 10 µM).
The remaining activity of `Nc1nc(NC2CCCCC2)sc1C(=O)c1ccccc1` is reported as 99% (SRC; 10 µM).
The remaining activity of `O=C(Nc1cnn(-c2csc(C(=O)NC3COC3)c2)c1)Nc1c(F)cccc1Cl` is reported as 98.4% (SRC; 5 µM).
`CC(C)(C)c1nc(-c2cccc(NS(=O)(=O)c3c(F)cccc3F)c2F)c(-c2ccnc(N)n2)s1` has a remaining activity of 68% (SRC; radiometric; 1 µM).
`Nc1nc(Nc2ccccc2)sc1C(=O)c1c(F)cccc1F` has a remaining activity of 47% (SRC; 10 µM).
